From ChEMBL document CHEMBL1158680, “Chemical constituents and biological activities of the fruit of Zanthoxylum integrifoliolum” (1999)
Calls of active or inactive are those of the source. The calls are words filed in the database; no cut-off is given here.

Legend:
[1] = Antiplatelet activity against rabbit platelets assessed as inhibition of PAF-induced platelet aggregation at 100 ug/ml preincubated for 3 mins by turbidimetric method; type: functional, Oryctolagus cuniculus; design: scale not given: the % may be the effect or the level left
Method in brief: (§1)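 Washed rabbit platelets were preincubated with test sample or 0.5% DMSO vehicle for 3 min at 37 °C. Inducers were thrombin 0.1 U/mL, arachidonic acid 100 μM, collagen 10 μg/mL or PAF 2 nM. Turbidimetric read-out took platelet suspension absorbance as 0% and platelet-free Tyrode's as 100% aggregation, measured at 6 min. Results are mean ± SEM with n per entry.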

[2] = Antiplatelet activity against rabbit platelets assessed as inhibition of PAF-induced platelet aggregation at 50 ug/ml preincubated for 3 mins by turbidimetric method; type: functional, Oryctolagus cuniculus; design: scale not given: the % may be the effect or the level left; method in brief: as §1
[3] = Antiplatelet activity against rabbit platelets assessed as inhibition of thrombin-induced platelet aggregation at 100 ug/ml preincubated for 3 mins by turbidimetric method; type: functional, Oryctolagus cuniculus; design: scale not given: the % may be the effect or the level left; method in brief: as §1
[4] = (§2) Antiplatelet activity against rabbit platelets assessed as inhibition of arachidonic acid-induced platelet aggregation at 100 ug/ml preincubated for 3 mins by turbidimetric method; type: functional, Oryctolagus cuniculus; design: scale not given: the % may be the effect or the level left; method in brief: as §1
[5] = (§3) Antiplatelet activity against rabbit platelets assessed as inhibition of arachidonic acid-induced platelet aggregation at 50 ug/ml preincubated for 3 mins by turbidimetric method; type: functional, Oryctolagus cuniculus; design: scale not given: the % may be the effect or the level left; method in brief: as §1
[6] = (§4) Antiplatelet activity against rabbit platelets assessed as inhibition of collagen-induced platelet aggregation at 100 ug/ml preincubated for 3 mins by turbidimetric method; type: functional, Oryctolagus cuniculus; design: scale not given: the % may be the effect or the level left; method in brief: as §1
Aorta [7] = experiment: Vasorelaxation activity in rat aorta assessed as inhibition of K+-induced contraction at 50 ug/ml preincubated for 15 mins relative to control; type: functional; design: scale not given: the % may be the effect or the level left
Method in brief: (§5)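 Rat aorta was preincubated with test sample or 0.1% DMSO vehicle at 37 °C for 15 min. Contraction was then evoked with high K+ (80 mM) or norepinephrine (3 μM). Response is expressed as percent of control contraction, mean ± SEM, n = 3.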

Aorta [8] = experiment: Vasorelaxation activity in rat aorta assessed as inhibition of norepinephrine-induced phasic contraction at 50 ug/ml preincubated for 15 mins relative to control; type: functional; design: scale not given: the % may be the effect or the level left; method in brief: as §5
Aorta [9] = experiment: Vasorelaxation activity in rat aorta assessed as inhibition of norepinephrine-induced tonic contraction at 50 ug/ml preincubated for 15 mins relative to control; type: functional; design: scale not given: the % may be the effect or the level left; method in brief: as §5
[10] = Antiplatelet activity against rabbit platelets assessed as inhibition of PAF-induced platelet aggregation at 20 ug/ml preincubated for 3 mins by turbidimetric method; type: functional, Oryctolagus cuniculus; design: scale not given: the % may be the effect or the level left; method in brief: as §1
Aorta [11] = experiment: Vasorelaxation activity in rat aorta assessed as inhibition of K+-induced contraction at 15 ug/ml preincubated for 15 mins relative to control; type: functional; design: scale not given: the % may be the effect or the level left; method in brief: as §5
Aorta [12] = experiment: Vasorelaxation activity in rat aorta assessed as inhibition of K+-induced contraction at 5 ug/ml preincubated for 15 mins relative to control; type: functional; design: scale not given: the % may be the effect or the level left; method in brief: as §5
Aorta [13] = experiment: Vasorelaxation activity in rat aorta assessed as inhibition of norepinephrine-induced phasic contraction at 15 ug/ml preincubated for 15 mins relative to control; type: functional; design: scale not given: the % may be the effect or the level left; method in brief: as §5
Aorta [14] = experiment: Vasorelaxation activity in rat aorta assessed as inhibition of norepinephrine-induced tonic contraction at 15 ug/ml preincubated for 15 mins relative to control; type: functional; design: scale not given: the % may be the effect or the level left; method in brief: as §5
[15] = Antiplatelet activity against rabbit platelets assessed as inhibition of thrombin-induced platelet aggregation at 50 ug/ml preincubated for 3 mins by turbidimetric method; type: functional, Oryctolagus cuniculus; design: scale not given: the % may be the effect or the level left; method in brief: as §1
[16] = Antiplatelet activity against rabbit platelets assessed as inhibition of thrombin-induced platelet aggregation at 20 ug/ml preincubated for 3 mins by turbidimetric method; type: functional, Oryctolagus cuniculus; design: scale not given: the % may be the effect or the level left; method in brief: as §1
[17] = Antiplatelet activity against rabbit platelets assessed as inhibition of arachidonic acid-induced platelet aggregation at 20 ug/ml preincubated for 3 mins by turbidimetric method; type: functional, Oryctolagus cuniculus; design: scale not given: the % may be the effect or the level left; method in brief: as §1
[18] = (§6) Antiplatelet activity against rabbit platelets assessed as inhibition of collagen-induced platelet aggregation at 50 ug/ml preincubated for 3 mins by turbidimetric method; type: functional, Oryctolagus cuniculus; design: scale not given: the % may be the effect or the level left; method in brief: as §1
[19] = Antiplatelet activity against rabbit platelets assessed as inhibition of collagen-induced platelet aggregation at 20 ug/ml preincubated for 3 mins by turbidimetric method; type: functional, Oryctolagus cuniculus; design: scale not given: the % may be the effect or the level left; method in brief: as §1
Platelet [20] = experiment: as §2; type: functional; conditions: Oryctolagus cuniculus; method in brief: as §1
Platelet [21] = experiment: as §3; type: functional; conditions: Oryctolagus cuniculus; method in brief: as §1
Platelet [22] = experiment: as §4; type: functional; conditions: Oryctolagus cuniculus; method in brief: as §1
Platelet [23] = experiment: as §6; type: functional; conditions: Oryctolagus cuniculus; method in brief: as §1
[24] = Antiplatelet activity against rabbit platelets assessed as inhibition of arachidonic acid-induced platelet aggregation at 10 ug/ml preincubated for 3 mins by turbidimetric method; type: functional, Oryctolagus cuniculus; design: scale not given: the % may be the effect or the level left; method in brief: as §1
[25] = Antiplatelet activity against rabbit platelets assessed as inhibition of arachidonic acid-induced platelet aggregation at 5 ug/ml preincubated for 3 mins by turbidimetric method; type: functional, Oryctolagus cuniculus; design: scale not given: the % may be the effect or the level left
Method in brief: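 Washed rabbit platelet suspension preincubated with DMSO (0.5%, control) or sample at 37 °C for 3 min. Arachidonic acid (100 μM) then added. Turbidimetric read-out with platelet suspension as 0% and platelet-free Tyrode's solution as 100% aggregation. Percent aggregation read at 6 min. Means ± S.E.M. (n).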

SMILES | Activity [1] [%] | Activity [3] [%] | Activity [4] [%] | Activity [5] [%] | Activity [6] [%] | Activity (Aorta [7]) [%] | Activity (Aorta [8]) [%] | Activity (Aorta [9]) [%] | Activity [17] [%] | also measured
CCCCCCCCC/C=C/C=C/C(=O)NCC(C)(C)O [TETRAHYDROBUNGEANOOL] | 6.7 | 74 | 0 | 58.3 | 0 | – | – | – | – | Activity [2]: 82.7%
COc1cc2ccc(=O)oc2cc1O [SCOPOLETIN] | 78.2 | 89.8 | 80.5 | – | 80.9 | 88.4 | 91.9 | 81.6 | – | –
O=c1ccc2nccc3c4ccccc4n1c23 [CANTHIN-6-ONE] | 36.4 | 85.3 | 4.2 | 57.3 | 7.9 | – | – | – | – | –
CC(=O)[C@H]1CC[C@H]2[C@@H]3CC=C4C[C@@H](O)CC[C@]4(C)[C@H]3CC[C@]12C [PREGNENOLONE] | 77 | 91.8 | 86.5 | – | 84.7 | 93.6 | 114.1 | 102.6 | – | –
CCCCCCC(=O)CC/C=C/C=C/C(=O)NCC(C)C [LANYUAMIDE I] | 0 | 8.9 | 0 | 0 | 0 | 28.6 | 77.1 | 45.5 | 15.6 | Activity [2]: 20%; Activity [10]: 76%; Activity (Aorta [11]): 47.6%; Activity (Aorta [12]): 82%; Activity (Aorta [13]): 100%; Activity (Aorta [14]): 77.1%; Activity [15]: 75.7%; Activity [16]: 80.4%; Activity [18]: 0%; Activity [19]: 2.7%
c1cc2c(cc1[C@H]1OC[C@H]3[C@@H]1CO[C@@H]3c1ccc3c(c1)OCO3)OCO2 [SESAMIN] | – | – | – | – | – | – | – | – | 82.3 | Activity [10]: 83.7%; Activity [16]: 87.8%; Activity (Platelet [20]): inactive; Activity (Platelet [21]): inactive; Activity (Platelet [22]): inactive; Activity (Platelet [23]): inactive; Activity [19]: 83.2%
COc1ccc2c(c1OC)CN1CCc3cc4c(cc3[C@@H]1C2)OCO4 [CANADINE] | 54.7 | 91.2 | 45.8 | – | 76.4 | 13.6 | 11.2 | 25.6 | – | Activity (Aorta [11]): 49.8%; Activity (Aorta [12]): 82.8%; Activity (Aorta [13]): 79.1%; Activity (Aorta [14]): 70%
CC/C=C\C/C=C\CC/C=C/C=C/C(=O)NCC(C)(C)O | 38.4 | 89.2 | 0 | 0 | 0 | – | – | – | 4 | Activity [24]: 27.8%; Activity [25]: 46.2%
